From article PMC11034909 (Advanced therapeutics, 2023)

Experiments:
[1] = doxorubicin; cited from earlier work
[2] = Body weight of CT26 tumor-bearing mice; type: in vivo, mouse; settings: doxorubicin 5 mg/kg i.v. days 6, 9, 12, alone or in the combination group
How it was run: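 Eight-week-old male and female Balb/c mice received 1×10⁶ CT26 cells s.c. in the right flank. At 50–100 mm³, tumours were randomised into groups of 10 (half female). Doxorubicin 5 mg/kg i.v. was given on days 6, 9 and 12 post-implant, alone or combined with test peptide 5 mg/kg daily. Saline served as negative control. Body weight was recorded daily throughout treatment.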

[3] = test system: triple negative breast cancer; settings: cited from earlier work
[4] = test system: tumor immunogenic cell death (ICD); settings: cited from earlier work

SMILES: COc1cccc2c1C(=O)c1c(O)c3c(c(O)c1C2=O)C[C@@](O)(C(=O)CO)C[C@@H]3O[C@H]1C[C@H](N)[C@H](O)[C@H](C)O1 [doxorubicin]
- Maximum tolerated dose [1]: 5 mg/kg
- Systemic toxicity (weight loss) [2]: slight systemic toxicity
- Effect on CD47 expression [3]: induced CD47 expression in triple negative breast cancer
- Induction of tumor immunogenic cell death [4]: induce tumor immunogenic cell death (ICD)
